Compound activity: PubChem BioAssay, several laboratories
Rows were chosen to be rich in hits. Some 6.4% of all compounds tested hit in one or more screens of this group.
EBV gp42 inh = Epstein-Barr virus gp42 inhibitors, primary screen, biochemical, uHTS, fluorescence polarization | 0.42% of 220,000 active | Glycoprotein 42 (Epstein-Barr virus (strain AG876)), Q1HVG2 | inhibition, % (tested at 21.74 µM) | Fluorescence polarization binding assay, mP read-out | AID 1085, 2008; in the data active = inhibition above about 50%
Target sequence (Q1HVG2 whole entry, looked up): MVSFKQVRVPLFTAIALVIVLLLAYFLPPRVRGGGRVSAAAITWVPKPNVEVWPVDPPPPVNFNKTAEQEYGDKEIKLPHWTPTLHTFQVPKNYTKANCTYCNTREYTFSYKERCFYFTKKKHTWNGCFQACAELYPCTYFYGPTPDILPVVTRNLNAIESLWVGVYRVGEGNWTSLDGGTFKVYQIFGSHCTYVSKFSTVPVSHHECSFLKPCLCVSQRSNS
MPTP inh = mitochondrial permeability transition pore inhibitors, primary screen, biochemical, isolated mouse mitochondria, absorbance; Ca2+ swelling absorbance, 30 min; inhibition, % at 10 µM; 1.4% of 360,000 active; AID 602449, 2012;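 active = inhibition of 50% or more, scaled per plate between neutral and stimulator controls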
WT yeast gro inh = growth inhibition of WT strain, primary screen, mitochondrial fusion inhibitor project, WT and mutant strains, chemical genetic; 2.1% of 190,000 active; mitochondrial fusion phenotypic screen; inhibition, % at 10 µM; in the data active = inhibition above about 58%; tested in S. cerevisiae
NR3A LBD binder = binders of NR3A ligand-binding domain, primary screen, biophysical, differential scanning fluorimetry, uHTS. 2.5% of 340,000 active. Glutamate receptor ionotropic, NMDA 3A (GRIN3A) ligand-binding domain. AID 1259313, 2017. Tm shift relative to glycine control, % at 25 µM. NR3A LBD differential scanning fluorimetry, Tm shift; 0% = protein alone, 100% = glycine-bound protein;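 active = melting temperature shift of at least 10% of the positive control shift, at one fixed dose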
Tb MetRS inh = T. brucei MetRS inhibitors, primary screen, biochemical, luminescence. methionyl-tRNA synthetase (Trypanosoma brucei brucei). purified T. brucei MetRS, ATP depletion, Kinase-Glo luminescence. inhibition, % at 11.9 µM. 0.4% of 360,000 active;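 active = inhibition above a per-plate cutoff of the control wells' mean inhibition plus 3 SD, cut at about 5.5% in these data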
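System: purified T. brucei MetRS enzyme / Detection: Kinase-Glo luciferase luminescence reporting remaining unconsumed ATP / Medium: HEPES buffer with MgCl2, KCl, DTT, spermine, BSA, pyrophosphatase / Replication: singlicate, one well per compound / Evaluation: percent inhibition relative to median high and low control wells / Schedule: 2 h aminoacylation at 25 °C after 15 min preincubation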
CHOP inh = inhibitors of CHOP promoter induction, primary screen, cell-based, unfolded protein response, luciferase reporter; CHO-K1 CHOP-promoter luciferase, tunicamycin-induced, 15-18 h; inhibition, % at 10 µM; 3.8% of 220,000 active; AID 2732, 2010;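 active = compounds that reduced the stress-induced luciferase reporter signal by more than about 70% of percent inhibition, limit read from the data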
Numbers stand for hits; n = inactive; x = no result given.

SMILES	EBV gp42 inh	MPTP inh	WT yeast gro inh	NR3A LBD binder	Tb MetRS inh	CHOP inh
N#CCCN(CCC#N)C(=O)c1ccc(Cl)cc1	n	n	n	n	n	n
COc1cccc(CN(C)C(=O)c2cccc(S(=O)(=O)NCc3ccccc3)c2)c1OC	x	n	x	n	n	x
COCCCNC(=O)c1c(N)n(/N=C/c2cccs2)c2nc3ccccc3nc12	n	n	n	n	n	n
COc1ccccc1N1C(C)=CC(=C(C#N)c2nc3ccccc3s2)C=C1C	164	n	n	n	n	n
CSCC[C@H](NC(=O)C1CCCC1)c1nc2ccccc2[nH]1	n	n	n	n	n	n
Cc1cccc(NC(=O)CSc2nnc(Cn3nnc(-c4ccccc4)n3)n2-c2ccccc2)c1	n	n	n	n	n	78
Nc1ncnc2c1ncn2[C@@H]1O[C@H](CNS(=O)(=O)c2cc(S(=O)(=O)c3ccccc3)cs2)[C@@H](O)[C@H]1O	x	n	x	15.4	n	x
CCN(CC)CCOc1ccc2c(c1)C(=NO)c1cc(OCCN(CC)CC)ccc1-2	n	n	n	n	n	n
Cc1[nH]c2ccccc2c1C(=O)COC(=O)c1c(-c2c(F)cccc2Cl)noc1C	n	n	85.3	28.9	n	n
CCOc1cc(/C=N/O)ccc1OCc1ccc(C)cc1	n	n	n	n	n	n
N#CC1=C(N)Oc2n[nH]c(-c3cccs3)c2C1C1C=CCCC1 (configuration not stated)	n	n	n	n	n	95.6
COc1cc2[nH]c(=O)n(CCC(=O)N3CCC(N4CCCCC4)CC3)c(=O)c2cc1OC	n	n	71.1	n	n	n
C=CCc1cccc(/C=N/NC(=O)CNc2cccc3ccccc23)c1O	n	n	62.3	29.8	n	n
Cc1c(C(=O)NCCSCc2ccc(Cl)cc2Cl)cccc1[N+](=O)[O-]	n	n	68.8	n	n	72.1
COc1cccc(NC(=O)c2nc3nc(C)cc(C(F)F)n3n2)c1	n	n	n	n	n	n
CC(C(=O)Nc1ccccc1-c1ccccc1)N1CCN(C(=O)c2ccccc2)CC1 (configuration not stated)	n	n	x	n	n	n
Nc1nonc1-n1nnc(C(=O)N/N=C/c2cc(Br)cs2)c1-c1ccccc1	x	n	x	15	n	x
COC(=O)c1sc(-c2ccc(Cl)cc2)cc1N	n	n	x	n	n	n
CC(=O)N1c2ccccc2C(C)CC12CCCCC2 (configuration not stated)	n	n	n	n	n	84.5
CC1CCN(C(C)C(=O)Nc2ccccc2-c2ccccc2)CC1 (configuration not stated)	n	n	60	n	n	n
CCOc1cc(CNCCN2CCOCC2)ccc1OCc1ccccc1Cl	n	n	n	n	n	n
CCOC(=O)/C(=N/Nc1ccccc1)c1csc(Nc2ccccc2)n1	n	n	n	26.1	n	n
COc1ccc(C(=O)/C(=C/O)N=Nc2ccc(F)cc2)cc1	n	n	n	n	n	n
CSc1nc2ccccc2cc1/C=C(\C#N)c1ccccc1	n	n	n	18.7	n	n
CC(C)CNC(=O)COC(=O)c1c2c(nc3ccccc13)CCC2	x	n	x	n	n	x
SMILES	EBV gp42 inh	MPTP inh	WT yeast gro inh	NR3A LBD binder	Tb MetRS inh	CHOP inh
COc1ccc(NC(=S)NC(=O)c2ccccc2Cl)cc1	n	n	n	n	n	n
CC(=O)N1CCc2cc(S(=O)(=O)NCCC(=O)NCCc3ccccc3)ccc21	n	n	n	n	n	n
Cc1ccc(-c2c(C(=O)N(C)Cc3ccccc3)oc(=O)c3ccccc23)cc1	n	n	67	n	n	n
Fc1ccc(-c2nc3nc4ccccc4nc3n2Cc2ccco2)cc1	n	n	n	21.5	n	n
CCSC1=N/C(=C\c2ccc(C)s2)C(=O)S1	n	n	n	13	n	n
O=C(Nc1ccc([N+](=O)[O-])cc1)c1ccc(S(=O)(=O)N2CCCC2)cc1	x	n	x	10.6	n	x
c1ccc(-c2nnn(C34CC5CC(CC(C5)C3)C4)n2)cc1	n	n	80.9	n	n	n
CCc1nnc(NC(=O)Cc2c[nH]c3ccccc23)s1	n	n	n	n	n	n
CSc1ccc(/C=N/NC(=O)c2ccc(C)c(C)c2)cc1	n	n	n	n	n	n
CCCc1c(C(=O)N/N=C/c2cccc(OCc3ccc(F)cc3)c2)nnn1-c1nonc1N	x	n	x	35.0	n	x
O=C(C=Cc1cccnc1)c1ccccc1	x	n	x	n	n	x
C[C@H](CO)N1C[C@H](C)[C@@H](CN(C)S(=O)(=O)c2ccc(F)cc2)Oc2ccc(NC(=O)Nc3ccc(C(F)(F)F)cc3)cc2C1=O	x	n	x	11	n	x
COc1cccc(NC(=O)CN(C)CC(=O)NCC(=O)Nc2ccc(F)cc2)c1	x	n	x	19	n	x
COc1ccc(CN2CCN(C3CCC3)CC2CCO)c(C)c1C (configuration not stated)	x	n	x	n	n	x
CCC(=O)NNc1ccc(Br)cc1	n	n	68.7	n	n	n
COc1ccc(CNc2ccc(-c3ccccc3OC)nn2)cc1	n	n	n	n	n	n
CCC(C(=O)O)n1c(C(F)(F)F)nc2ccccc21 (configuration not stated)	n	n	n	12	n	n
O=C(CCn1nnc2ccccc21)Nc1nnc(COc2ccccc2F)s1	n	n	x	n	n	n
Cc1ccc2nc(-c3ccc(NC(=O)CCN4C(=O)c5ccccc5C4=O)cc3)sc2c1	n	n	n	18	n	n
COc1ccc(C(=O)Nc2ccc(S(=O)(=O)Nc3cnc4ccccc4n3)cc2)cc1	x	n	x	n	n	x
COC(=O)c1cc(=O)n(CCc2ccc(OC)cc2)c(=Nc2ccc(F)c(Cl)c2)s1	n	n	n	n	n	n
Cc1ccc(CNC(=O)COC(=O)C2CC2)cc1	x	n	x	n	n	x
COc1ccc(/C=C/C(=O)NC(=S)NNC(=O)c2cc(OC)c(OC)c(OC)c2)cc1OC	n	n	x	n	n	n
CC(C)(C)OC(=O)[C@H](Cc1ccccc1)NC(=O)c1nc[nH]c1C(=O)N[C@@H](Cc1ccccc1)C(=O)OC(C)(C)C	n	n	x	n	n	n
COc1cccc(-c2cc3nc4c(c(N5CCC6(CC5)OCCO6)n3n2)CCC4)c1	n	n	65.0	n	n	n
CCCOC(=O)c1ccc(Oc2c(-c3ccc(OC)cc3O)n[nH]c2C)cc1	n	n	n	n	n	91
COc1ccccc1CNC(=O)CCNC(=O)c1ccco1	x	n	x	n	n	x
COc1ccc(C2=NN(C(=O)CSc3nnc(-c4ccccc4F)o3)C(c3ccco3)C2)cc1 (configuration not stated)	n	n	n	n	n	n
C[C@@H]1CN([C@@H](C)CO)C(=O)Cc2cc(NC(=O)Nc3ccc(C(F)(F)F)cc3)ccc2O[C@@H]1CN(C)S(=O)(=O)c1ccc(Cl)cc1	x	n	x	14	n	x
